Values after ≈ are worked out from the molar mass of the structure shown.
Legend:
Procathepsin L [1] = molecular target: T1, Procathepsin L (Homo sapiens, UniProt P07711); assay: Inhibition of cathepsin L
In short: (§1)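 Purified human cathepsin enzymes, with assay conditions per an earlier report. Read-out is IC50; standard deviations were typically within 35% of the IC50.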

Cathepsin S [2] = molecular target: T2, Cathepsin S (Homo sapiens, UniProt P25774); assay: Inhibition of cathepsin S; in short: as §1
T2 sequence (P25774 whole entry): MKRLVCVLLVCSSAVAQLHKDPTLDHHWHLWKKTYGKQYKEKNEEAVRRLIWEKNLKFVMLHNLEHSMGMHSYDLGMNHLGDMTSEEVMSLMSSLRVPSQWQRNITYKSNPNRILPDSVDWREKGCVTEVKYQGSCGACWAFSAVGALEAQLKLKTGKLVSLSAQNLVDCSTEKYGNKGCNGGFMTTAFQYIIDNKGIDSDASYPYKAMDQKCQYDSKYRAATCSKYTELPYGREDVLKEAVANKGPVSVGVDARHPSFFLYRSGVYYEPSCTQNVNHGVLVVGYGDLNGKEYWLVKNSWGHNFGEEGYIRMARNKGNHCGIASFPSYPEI

Cathepsin B [3] = molecular target: T3, Cathepsin B (Homo sapiens, UniProt P07858); assay: Inhibition of cathepsin B; in short: as §1
Cathepsin K [4] = molecular target: Cathepsin K (Homo sapiens, UniProt P43235); assay: Inhibition of humanized rabbit cathepsin K
Cathepsin K [5] = molecular target: T4, Cathepsin K (Oryctolagus cuniculus, UniProt P43236); assay: Inhibition of rabbit cathepsin K
T4 sequence (P43236 whole entry): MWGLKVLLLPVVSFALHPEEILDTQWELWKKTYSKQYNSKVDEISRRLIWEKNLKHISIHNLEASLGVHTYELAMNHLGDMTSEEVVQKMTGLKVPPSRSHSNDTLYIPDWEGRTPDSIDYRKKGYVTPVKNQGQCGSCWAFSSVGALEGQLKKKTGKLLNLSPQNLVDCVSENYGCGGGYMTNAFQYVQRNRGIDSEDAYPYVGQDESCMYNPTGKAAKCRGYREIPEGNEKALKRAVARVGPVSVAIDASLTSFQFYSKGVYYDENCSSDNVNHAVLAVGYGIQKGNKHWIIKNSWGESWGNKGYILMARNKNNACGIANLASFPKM

[6] = Clearance in monkey; type: ADME, organism-based, Macaca mulatta; settings: rhesus monkey, in vivo
[7] = Half life in monkey; type: ADME, organism-based, Macaca mulatta; settings: rhesus monkey, in vivo
Osteoclast = assay: Inhibition of bone resorption in rabbit osteoclast; settings: Oryctolagus cuniculus
Fibroblast = assay: Accumulation of intracellular type I collagen in human dermal fibroblast upto 10 uM; type: functional
In short: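 Primary human dermal fibroblasts were grown in 3-D collagen gel, with inhibitors present for the final 3 days at concentrations up to 10 µM. Cells were freed from the gel with collagenase, fixed and permeabilized. Intracellular type I collagen was stained with an anti-type I collagen mAb plus a FITC-labelled secondary antibody and quantified by flow cytometry.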

[8] = Oral bioavailability in rhesus monkey at 5 mg/kg; type: ADME, organism-based, Macaca mulatta; settings: in vivo
Cathepsin Z = Cathepsin Z (Homo sapiens, UniProt Q9UBR2); assay: Inhibition of cathepsin Z
Chain of Cathepsin Z (Q9UBR2 whole entry): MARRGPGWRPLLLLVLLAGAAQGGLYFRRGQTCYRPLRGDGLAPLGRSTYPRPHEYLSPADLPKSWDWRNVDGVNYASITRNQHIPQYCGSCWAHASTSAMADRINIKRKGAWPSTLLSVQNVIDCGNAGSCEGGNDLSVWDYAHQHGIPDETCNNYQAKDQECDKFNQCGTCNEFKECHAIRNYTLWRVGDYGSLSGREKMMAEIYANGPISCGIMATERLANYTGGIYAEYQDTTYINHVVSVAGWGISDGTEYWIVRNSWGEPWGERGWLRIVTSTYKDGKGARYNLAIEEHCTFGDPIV

Cathepsin B [9] = molecular target: T3, Cathepsin B; assay: Inhibition of cathepsin B in human HepG2 cells; type: cell-based
In short: (§2)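 Whole-cell enzyme occupancy assays run as previously described: human HepG2 cells for cathepsin B and L, and Ramos cells for cathepsin S. Read-out is IC50.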

[10] = Metabolic stability in human hepatocyte at 20 uM after 2 hrs assessed as recovery of parent compound; type: ADME, cell-based; settings: hepatocytes, read-out: Stability
[11] = Half life in rhesus monkey at 5 mg/kg, po; type: ADME, organism-based, Macaca mulatta; design: dose 5 mg/kg, route oral; settings: in vivo
Rhesus monkey = assay: Volume of distribution at steady state in rhesus monkey at 5 mg/kg, po; type: ADME, organism-based, Macaca mulatta; design: dose 5 mg/kg, route oral; settings: in vivo
Cathepsin L2 = molecular target: T5, Cathepsin L2 (Homo sapiens, UniProt O60911); assay: Inhibition of cathepsin V; in short: as §1
T5 sequence (O60911 whole entry): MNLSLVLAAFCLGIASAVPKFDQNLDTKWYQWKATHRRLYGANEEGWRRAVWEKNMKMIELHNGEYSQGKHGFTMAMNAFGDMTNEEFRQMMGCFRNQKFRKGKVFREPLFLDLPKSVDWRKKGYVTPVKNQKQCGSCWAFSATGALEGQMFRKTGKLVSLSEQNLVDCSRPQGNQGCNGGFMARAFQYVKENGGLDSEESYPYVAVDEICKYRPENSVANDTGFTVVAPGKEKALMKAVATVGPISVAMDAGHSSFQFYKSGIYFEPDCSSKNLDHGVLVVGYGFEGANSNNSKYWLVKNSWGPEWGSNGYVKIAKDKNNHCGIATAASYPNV

Dipeptidyl peptidase 1 = Dipeptidyl peptidase 1 (Homo sapiens, UniProt P53634); assay: Inhibition of cathepsin C; in short: as §1
Chain of Dipeptidyl peptidase 1 (P53634 25-134 limits assumed): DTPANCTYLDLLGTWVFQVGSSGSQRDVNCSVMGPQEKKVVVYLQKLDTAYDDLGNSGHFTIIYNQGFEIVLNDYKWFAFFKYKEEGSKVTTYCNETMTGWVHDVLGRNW
Chain of Dipeptidyl peptidase 1 (P53634 231-394 limits assumed): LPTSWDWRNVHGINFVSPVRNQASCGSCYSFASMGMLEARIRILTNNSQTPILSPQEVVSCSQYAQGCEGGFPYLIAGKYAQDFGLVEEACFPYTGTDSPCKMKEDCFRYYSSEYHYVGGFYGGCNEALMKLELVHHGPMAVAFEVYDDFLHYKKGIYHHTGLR
Chain of Dipeptidyl peptidase 1 (P53634 395-463 limits assumed): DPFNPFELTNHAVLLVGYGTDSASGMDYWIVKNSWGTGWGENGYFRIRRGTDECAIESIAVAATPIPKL

Cathepsin K [12] = molecular target: T6, Cathepsin K (Homo sapiens, UniProt P43235); assay: Inhibition of human cathepsin K
T6 sequence (P43235 whole entry): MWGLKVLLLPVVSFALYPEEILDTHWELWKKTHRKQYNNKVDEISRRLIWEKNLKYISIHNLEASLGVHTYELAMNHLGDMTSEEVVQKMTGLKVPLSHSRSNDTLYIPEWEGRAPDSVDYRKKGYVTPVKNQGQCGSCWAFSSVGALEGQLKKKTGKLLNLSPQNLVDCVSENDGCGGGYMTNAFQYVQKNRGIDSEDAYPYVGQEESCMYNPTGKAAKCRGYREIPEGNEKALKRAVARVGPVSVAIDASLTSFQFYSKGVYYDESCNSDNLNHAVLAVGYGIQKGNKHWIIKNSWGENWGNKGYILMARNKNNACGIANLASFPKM

[13] = Oral bioavailability in dog at 5 mg/kg; type: ADME, organism-based, Canis lupus familiaris; settings: in vivo
Procathepsin L [14] = molecular target: T1, Procathepsin L; assay: Inhibition of cathepsin L in human HepG2 cells; type: cell-based
[15] = Clearance in rat at 10 mg/kg, po; type: ADME, organism-based; design: dose 10 mg/kg, route oral; settings: in vivo
[16] = Inhibition of antigen presenting mouse B cells; type: functional, cell-based
Cathepsin F = molecular target: T7, Cathepsin F (Homo sapiens, UniProt Q9UBX1); assay: Inhibition of cathepsin F; in short: as §1
T7 sequence (Q9UBX1 whole entry): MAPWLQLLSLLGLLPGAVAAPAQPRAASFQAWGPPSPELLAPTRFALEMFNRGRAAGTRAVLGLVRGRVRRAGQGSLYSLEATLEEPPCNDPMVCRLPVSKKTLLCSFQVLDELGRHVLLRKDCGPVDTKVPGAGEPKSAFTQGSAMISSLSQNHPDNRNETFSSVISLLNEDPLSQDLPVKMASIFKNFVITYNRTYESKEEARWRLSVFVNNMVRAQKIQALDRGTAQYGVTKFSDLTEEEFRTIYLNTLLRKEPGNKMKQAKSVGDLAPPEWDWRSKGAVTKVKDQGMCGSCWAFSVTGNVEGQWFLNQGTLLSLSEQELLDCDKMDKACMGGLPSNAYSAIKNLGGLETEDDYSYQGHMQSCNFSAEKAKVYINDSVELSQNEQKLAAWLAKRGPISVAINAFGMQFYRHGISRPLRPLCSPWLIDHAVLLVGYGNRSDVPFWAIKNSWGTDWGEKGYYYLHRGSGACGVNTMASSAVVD

[17] = Clearance in rhesus monkey at 5 mg/kg, po; type: ADME, organism-based, Macaca mulatta; design: dose 5 mg/kg, route oral; settings: in vivo
Pro-cathepsin H = molecular target: T8, Pro-cathepsin H (Homo sapiens, UniProt P09668); assay: Inhibition of cathepsin H; in short: as §1
T8 sequence (P09668 whole entry): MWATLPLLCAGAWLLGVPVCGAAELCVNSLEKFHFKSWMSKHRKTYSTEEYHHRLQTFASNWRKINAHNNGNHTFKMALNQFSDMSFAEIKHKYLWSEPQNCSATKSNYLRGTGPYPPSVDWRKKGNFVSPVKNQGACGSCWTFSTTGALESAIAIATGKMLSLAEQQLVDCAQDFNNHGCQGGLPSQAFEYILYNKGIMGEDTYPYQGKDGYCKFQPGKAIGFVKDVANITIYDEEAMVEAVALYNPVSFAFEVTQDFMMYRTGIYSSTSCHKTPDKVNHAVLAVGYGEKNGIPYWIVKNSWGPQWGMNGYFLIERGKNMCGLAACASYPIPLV

Canis familiaris = assay: Volume of distribution at steady state in dog at 5 mg/kg, po; type: ADME, organism-based, Canis lupus familiaris; design: dose 5 mg/kg, route oral; settings: in vivo
[18] = Oral bioavailability in rat at 10 mg/kg; type: ADME, organism-based; settings: in vivo
[19] = Half life in rat at 10 mg/kg, po; type: ADME, organism-based; design: dose 10 mg/kg, route oral; settings: in vivo
[20] = Metabolic stability in dog hepatocyte at 20 uM after 2 hrs assessed as recovery of parent compound; type: ADME, cell-based, Canis lupus familiaris; settings: hepatocytes, read-out: Stability
[21] = Metabolic stability in rhesus monkey hepatocyte at 20 uM after 2 hrs assessed as recovery of parent compound; type: ADME, cell-based, Macaca mulatta; settings: hepatocytes, read-out: Stability
Splenocyte = assay: Inhibition of MHC 2 invariant chain iip10 in mouse splenocytes; type: functional, cell-based
Cathepsin S [22] = molecular target: T2, Cathepsin S; assay: Inhibition of cathepsin S in human ramos cells; type: cell-based; in short: as §2
[23] = Half life in dog at 5 mg/kg, po; type: ADME, organism-based, Canis lupus familiaris; design: dose 5 mg/kg, route oral; settings: in vivo
Rattus norvegicus = assay: Volume of distribution at steady state in rat at 10 mg/kg, po; type: ADME, organism-based; design: dose 10 mg/kg, route oral; settings: in vivo
[24] = Clearance in dog at 5 mg/kg, po; type: ADME, organism-based, Canis lupus familiaris; design: dose 5 mg/kg, route oral; settings: in vivo

T1 sequence (P07711 whole entry): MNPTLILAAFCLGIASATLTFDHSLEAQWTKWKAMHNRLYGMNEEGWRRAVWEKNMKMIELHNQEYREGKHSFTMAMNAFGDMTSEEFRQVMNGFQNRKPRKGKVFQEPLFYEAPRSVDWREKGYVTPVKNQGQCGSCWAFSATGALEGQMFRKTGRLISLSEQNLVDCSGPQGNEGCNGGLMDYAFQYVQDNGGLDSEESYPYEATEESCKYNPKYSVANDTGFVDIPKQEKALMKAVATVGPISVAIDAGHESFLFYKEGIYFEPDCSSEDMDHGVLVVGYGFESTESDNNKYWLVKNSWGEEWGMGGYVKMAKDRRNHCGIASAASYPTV

## CC(C)C[C@H](N[C@@H](c1ccc(-c2ccc(S(C)(=O)=O)cc2)cc1)C(F)(F)F)C(=O)NC(C)(C)C#N
Procathepsin L [1]
  IC50: > 10000 nM
Cathepsin S [2]
  IC50: 2490 nM
Cathepsin B [3]
  IC50: > 10000 nM
Cathepsin K [4]
  IC50: 4 nM

## CC(C)C[C@H](N[C@@H](c1ccc(-c2ccc(S(C)(=O)=O)cc2)cc1)C(F)(F)F)C(=O)NCC#N
Cathepsin K [5]
  IC50: 0.8 nM
[6]
  clearance: 7.5 mL/min/kg
[7]
  half-life: 2 h
Osteoclast
  IC50: 13 nM
Cathepsin K [4]
  IC50: 0.2 nM

## CCCN1CCN(c2ccc(C(=O)NC3(C(=O)NCC#N)CCCCC3)cc2)CC1 [BALICATIB]
Fibroblast
  Activity: 3

## CC(C)C[C@H](N[C@@H](c1ccc(-c2ccc(S(C)(=O)=O)cc2)cc1)C(F)(F)F)C(=O)N[C@@H](C)C#N
Procathepsin L [1]
  IC50: 3390 nM
Cathepsin S [2]
  IC50: 2240 nM
Cathepsin B [3]
  IC50: > 10000 nM
Cathepsin K [4]
  IC50: 1.2 nM

## CC(C)(F)C[C@H](N[C@@H](c1ccc(-c2ccc(S(C)(=O)=O)cc2)cc1)C(F)(F)F)C(=O)NC1(C#N)CC1 [ODANACATIB]
[8]
  bioavailability: 7%
Cathepsin Z
  IC50: > 10000 nM
Cathepsin B [9]
  IC50: 1050 nM
[10]
  remaining at 2 h, 20 µM: > 99%
[11]
  half-life: 18 h
Rhesus monkey
  Vdss: 1.6 L/kg
Cathepsin L2
  IC50: 762 nM
Dipeptidyl peptidase 1
  IC50: > 10000 nM
Cathepsin K [12]
  IC50: 0.2 nM
[13]
  bioavailability: 6%
Cathepsin K [5]
  IC50: 1 nM
Procathepsin L [14]
  IC50: 4840 nM
[15]
  CL/F: 2 mL/min/kg
[16]
  IC50: 1500 nM
Cathepsin F
  IC50: 795 nM
[17]
  CL/F: 6.1 mL/min/kg
Pro-cathepsin H
  IC50: > 10000 nM
Procathepsin L [1]
  IC50: 3000 nM
Canis familiaris
  Vdss: 0.6 L/kg
[18]
  bioavailability: 8%
[19]
  half-life: 6 h
[20]
  remaining at 2 h, 20 µM: > 99%
Osteoclast
  IC50: 23 nM
Cathepsin S [2]
  IC50: 60 nM
[21]
  remaining at 2 h, 20 µM: 98%
Splenocyte
  MIC: 1 µM (≈ 0.526 µg/mL)
Cathepsin S [22]
  IC50: 45 nM
[23]
  half-life: 57 h
Rattus norvegicus
  Vdss: 1.1 L/kg
Cathepsin B [3]
  IC50: 1030 nM
[24]
  CL/F: 0.13 mL/min/kg
Cathepsin K [4]
  IC50: 0.2 nM

## CC(C)C[C@H](N[C@@H](c1ccc(-c2ccc(S(C)(=O)=O)cc2)cc1)C(F)(F)F)C(=O)NC(C#N)c1ccccc1 (mixture of isomers)
Procathepsin L [1]
  IC50: 667 nM
Cathepsin S [2]
  IC50: 217 nM
Cathepsin B [3]
  IC50: 3450 nM
Cathepsin K [4]
  IC50: 0.6 nM

## CC(C)C[C@H](N[C@@H](c1ccc(-c2ccc(S(C)(=O)=O)cc2)cc1)C(F)(F)F)C(=O)N[C@@H](C#N)Cc1ccccc1
Procathepsin L [1]
  IC50: 2940 nM
Cathepsin S [2]
  IC50: 2830 nM
Cathepsin B [3]
  IC50: > 10000 nM
Cathepsin K [4]
  IC50: 5.1 nM

## CC(C)C[C@H](NC(=O)c1cc2ccccc2o1)C(=O)N[C@H]1CC[C@@H](C)N(S(=O)(=O)c2ccccn2)CC1=O [RELACATIB]
Cathepsin B [9]
  IC50: 14 nM
Osteoclast
  IC50: 15 nM
Cathepsin S [22]
  IC50: 8 nM

## CC(C)C[C@H](N[C@@H](c1ccc(-c2ccc(S(C)(=O)=O)cc2)cc1)C(F)(F)F)C(=O)N[C@H](C#N)Cc1ccccc1
Procathepsin L [1]
  IC50: 67 nM
Cathepsin S [2]
  IC50: 38 nM
Cathepsin B [3]
  IC50: 953 nM
Cathepsin K [4]
  IC50: 0.6 nM
